Laboratory results: ChEMBL document CHEMBL4513216, “Probing the Open Global Health Chemical Diversity Library for Multistage-Active Starting Points for Next-Generation Antimalarials” (ACS Infect Dis, 2020)

Assay: Toxicity liver stage against HepG2, at 10uM
Type: cell-based
Design: test concentration 10 uM, cell line HepG2-A16-CD81EGFP
Conditions: human, HepG2-A16-CD81EGFP cells; read-out: INHIBITION
Summary of the method: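 Uninfected HepG2-A16-CD81EGFP cells, 3 × 10^3 per well, 1536-well, plated on prespotted compound at 10 μM final, parasite-free screening media added to match infected plates; puromycin 10 μM positive, DMSO 0.5% negative; run in parallel with 48 h PbLuc assay at 37 °C, 5% CO2; viability by CellTiter-Glo luminescence, normalized to controls.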

Cc1noc(C)c1CN1CC2(CCN(C(=O)c3ccc[nH]3)C2)CC1=O (stereo not given)
cytotoxicity at 10 µM: 6.27%

CC[C@H](C)[C@H](NC(=O)c1cccc(-n2cnnn2)c1)C(=O)OC
cytotoxicity at 10 µM: 7.98%

CC(C)c1nc(S(=O)(=O)N(C)c2ccc(F)cc2)c[nH]1
cytotoxicity at 10 µM: -0.131%

CC(C)[C@H]1COC(=O)N1CC(=O)N1CCN(C(=O)c2ccco2)CC1
cytotoxicity at 10 µM: 4.32%

Cc1ncccc1NC(=O)[C@H]1C[C@@H]2CCN(Cc3ccsc3)C[C@H]2O1
cytotoxicity at 10 µM: -79.1%

CN(C)S(=O)(=O)N1C[C@H]2CC[C@@H](C1)N(Cc1ccc3nsnc3c1)C2
cytotoxicity at 10 µM: -7.7%

CCC[C@H]1CN(Cc2cc(C#N)n(C)c2C)C[C@@H]1N(C)C
cytotoxicity at 10 µM: -152%

O=C(C1CCC1)N1C[C@@H]2CCN(c3cccnc3)C[C@@H]2C1
cytotoxicity at 10 µM: -2.13%

COCCCNc1ncnc2c1CCN(C(=O)CC1C=CCC1)CC2 (stereo not given)
cytotoxicity at 10 µM: 5.97%

COc1ccc2cc(CN(C)C(C)c3nc(C(C)(C)C)no3)ccc2c1 (stereo not given)
cytotoxicity at 10 µM: 1.44%

COC1CCC(N(C)c2ccnc(N(C)C)n2)CC1 (stereo not given)
cytotoxicity at 10 µM: -13.6%

COc1cccc(CCNC(=O)CN2CCN(C)CC2C)c1 (stereo not given)
cytotoxicity at 10 µM: -16.7%

Cc1nc(C)c(C(=O)NCC(c2ccccc2Cl)N2CCOCC2)s1 (stereo not given)
cytotoxicity at 10 µM: 1.4%

Cc1csc(N2CCN(CCc3ccccn3)CC2C)n1 (stereo not given)
cytotoxicity at 10 µM: -8.81%

CC(CCc1ccccc1F)C(=O)NS(=O)(=O)N(C)C(C)C (stereo not given)
cytotoxicity at 10 µM: 10.6%

CC(C)CS(=O)(=O)CC(=O)NC(C)c1nnc2n1CCC2 (stereo not given)
cytotoxicity at 10 µM: -19.1%

O=C(c1ccc(-c2ccccc2)[nH]c1=O)N1CCN(C2CC2)CC1
cytotoxicity at 10 µM: 9.8%

CCN1C[C@@H]2[C@@H](OC)CCN(S(=O)(=O)c3cccnc3)[C@@H]2C1
cytotoxicity at 10 µM: -77%

CN1C(=O)CO[C@H]2CCN(C(=O)Cc3ccc4c(c3)CCCC4)CC[C@@H]21
cytotoxicity at 10 µM: 4.45%

Clc1ccc2nncc(N3CCCCC3)c2c1
cytotoxicity at 10 µM: -4.34%

Cc1cc(C(F)(F)F)n2nc(C3CCCN(S(C)(=O)=O)C3)cc2n1 (stereo not given)
cytotoxicity at 10 µM: 1.49%

O=C(c1sccc1C1CC1)N1CCN(c2nccs2)CC1
cytotoxicity at 10 µM: 1.41%

O=C(NCC1COC2(CCOCC2)O1)c1csc(-c2cccc(Cl)c2)n1 (stereo not given)
cytotoxicity at 10 µM: -10.7%

N#Cc1ccccc1CN1CCCC(c2nccn2CC2CC2)C1 (stereo not given)
cytotoxicity at 10 µM: 2.84%

CN1CC(=O)N(c2ccccc2)CC12CCN(C(=O)c1ccnnc1)C2 (stereo not given)
cytotoxicity at 10 µM: 3.39%

Cc1ccc(C)c(NCc2nc3n(n2)CCCCC3)c1
cytotoxicity at 10 µM: 6.39%

CCn1nc(C)c(CNC(=O)NCC(C)(O)c2ccsc2)c1C (stereo not given)
cytotoxicity at 10 µM: 7.59%

CC(C)N1CCN(C)CC(Cc2cc(N(C)C)ncn2)C1 (stereo not given)
cytotoxicity at 10 µM: 9.25%

OCC1CCCN1c1cc(N2CCc3ccccc3C2)ncn1 (stereo not given)
cytotoxicity at 10 µM: 2.53%

Nc1nnnn1NCc1cccc2ccccc12
cytotoxicity at 10 µM: 10.4%

Cc1cccc(COC[C@@]23CCC[C@@H]2CN(C(=O)Cc2ccco2)C3)n1
cytotoxicity at 10 µM: -109%

FC(F)(F)c1cc(N2CCc3ncnc(NC4CC4)c3CC2)ncn1
cytotoxicity at 10 µM: 1.79%

CCN(CC)S(=O)(=O)c1ccc(NC(=O)C(C)(C)C)cc1
cytotoxicity at 10 µM: 9.22%

Cc1nc(N2CCC3(CCOC3)C2)c2cc[nH]c2n1 (stereo not given)
cytotoxicity at 10 µM: -2.95%

O=C(NCc1cnc2n1CCN(CC1CC1)CC2)C1CCC1
cytotoxicity at 10 µM: -12.9%

CC(C)CN1CCN(S(=O)(=O)c2cn(C)cn2)[C@H]2CS(=O)(=O)C[C@H]21
cytotoxicity at 10 µM: -4.07%

Cc1noc(CCCC(=O)NC(C)c2cccnc2)n1 (stereo not given)
cytotoxicity at 10 µM: -12.5%

Cc1cccn2c(=O)cc(CN3CCCCC3Cn3cncn3)nc12 (stereo not given)
cytotoxicity at 10 µM: 10.7%

CCNc1cc2c(nn1)CCN(C(=O)c1ccnc(-n3ccnc3)c1)C2
cytotoxicity at 10 µM: -3.01%

C=C(C)CN1CCC(NC(=O)Nc2ccc(F)c(C(N)=O)c2)CC1
cytotoxicity at 10 µM: -6.08%

Cc1ccc(SC2CCCC2)c(C(=O)NCc2n[nH]c(=O)[nH]2)c1
cytotoxicity at 10 µM: -38.4%

Cc1cc(C(=O)N2CCC3(C2)CN(c2ccsc2)C(=O)CN3C)[nH]n1 (stereo not given)
cytotoxicity at 10 µM: -75.2%

Cc1nc2c(N3CCN(Cc4ccccc4)CC3)nc(N)nc2n1C
cytotoxicity at 10 µM: 5.61%

Cc1csc(C2CCCCN2C(=O)CN(C)C(C)C)n1 (stereo not given)
cytotoxicity at 10 µM: -3.62%

O=C(CCn1c(C(F)(F)F)cc2cccnc21)NC1CCCC1
cytotoxicity at 10 µM: -14.3%

O=C(N1CCOCC1)N1CCc2[nH]nc(COc3cccc(Cl)c3)c2C1
cytotoxicity at 10 µM: -42.2%

Cc1noc2ncc(C(=O)NCC3CCN(C(C)C)C3)cc12 (stereo not given)
cytotoxicity at 10 µM: -12.4%

COc1cccc(CN2CCCCC2CN2CCOCC2)c1F (stereo not given)
cytotoxicity at 10 µM: 2.64%

Cc1nc(C)n(CC2CCCN(Cc3ccc4c(c3)OCCO4)C2)n1 (stereo not given)
cytotoxicity at 10 µM: -18.9%

Cc1cc(C)n(CC(=O)N(C)Cc2csc(-c3cccs3)n2)c(=O)n1
cytotoxicity at 10 µM: 32.2%

Cc1cnc(C(=O)N2CCC3(CC2)CC(c2ccncc2)C(=O)N3)cn1 (stereo not given)
cytotoxicity at 10 µM: 9.14%

COCCc1noc(CN2C(=O)OC[C@@H]2C(C)C)n1
cytotoxicity at 10 µM: -8.93%

COc1cc(C(=O)N(C)Cc2cc(C(=O)O)c(C)o2)cc(OC)c1OC
cytotoxicity at 10 µM: -1.76%

CCC(CN1CCCC1)NC(=O)Cc1c(C)[nH]c2cc(C)cc(C)c12 (stereo not given)
cytotoxicity at 10 µM: 2.73%

CCn1c(CN(C)CC(=O)N(C)C)nc2c(F)cccc21
cytotoxicity at 10 µM: -4.36%

CCOC(=O)N1CCN(c2nc(NCCO)c3ccccc3n2)CC1
cytotoxicity at 10 µM: -1.32%

Cc1ccnc(NC(=O)c2c(C)oc(C)c2C)c1
cytotoxicity at 10 µM: 17.2%

O=C(c1cnc(-c2ncccn2)s1)N1CCCC(n2cccn2)C1 (stereo not given)
cytotoxicity at 10 µM: -2.85%

Cc1cccc(O[C@H]2COCCN(C3CCC3)C2)n1
cytotoxicity at 10 µM: -4.81%

CCC(=O)N1CSCC1C(=O)Nc1ccccc1-c1cccs1 (stereo not given)
cytotoxicity at 10 µM: -3.8%

CC(=O)N1CCN(C(C)c2ccc(Br)cc2)CC1 (stereo not given)
cytotoxicity at 10 µM: -5.63%

FC(F)Oc1ccc(NCc2nc(C3CC3)no2)c(OC(F)F)c1
cytotoxicity at 10 µM: 4.19%

CC(=O)N1CCc2ncc(CNC(=O)C3CCC3)n2CC1
cytotoxicity at 10 µM: 7.48%

O=C(c1ccnnc1)N1C[C@H](Oc2cccnc2)[C@H]2OCCC[C@H]21
cytotoxicity at 10 µM: -14.7%

Cc1cc(NC(=O)C2CCN(c3ncccc3C#N)CC2)no1
cytotoxicity at 10 µM: 3.54%

CCc1cnc(N2CC[C@H]3[C@H]2CC(=O)N3c2cccnc2)nc1
cytotoxicity at 10 µM: -9.62%

NC(=O)[C@@H]1Cc2ccccc2N1C(=O)C1CC(c2ccccc2)=NO1 (stereo not given in full)
cytotoxicity at 10 µM: 5.79%

Cn1cnnc1-c1cncc(NCc2cccc3c2OCO3)c1
cytotoxicity at 10 µM: 9.15%

N#CCCn1cnc2c(F)cc(Br)cc2c1=O
cytotoxicity at 10 µM: 0.997%

Cc1c[nH]c(CN2CCN(C)C3(CCC(=O)N(CC4CC4)CC3)C2)n1 (stereo not given)
cytotoxicity at 10 µM: -5.54%

Cc1nc(CN2CCCC(Nc3ncnc4c3CCC4)C2)no1 (stereo not given)
cytotoxicity at 10 µM: 34.3%

Cc1cncc(C(=O)NCC2COCc3c(C)nnn3C2)c1 (stereo not given)
cytotoxicity at 10 µM: -2.03%

CC(=O)NCC1CCN(C(=O)c2c(C)[nH]c3ccc(Cl)cc23)CC1
cytotoxicity at 10 µM: 8.11%

COCCNc1nc(C)nc2c1CCN(CC1CCC(N)CC1)CC2 (stereo not given)
cytotoxicity at 10 µM: -2.84%

COc1cccc(CNC(=O)CCC2=Nc3ccccc3S(=O)(=O)N2)c1
cytotoxicity at 10 µM: 4.19%

Cn1ncc2c1CCCC2NCc1ccc(OCc2cccnc2)cc1 (stereo not given)
cytotoxicity at 10 µM: 4.13%

COc1cccc(F)c1C(C)NC(=O)NCc1ccnc(C)n1 (stereo not given)
cytotoxicity at 10 µM: -10.9%

Cc1ncsc1-c1ccn(CC(=O)Nc2cnn(C)n2)n1
cytotoxicity at 10 µM: 93.8%

CCc1nc(C2CCCN2CC(=O)Nc2nncs2)no1 (stereo not given)
cytotoxicity at 10 µM: -9.47%

CCC1=NN2C(=N)C(=Cc3cccn3-c3cccc(Cl)c3)C(=O)N=C2S1
cytotoxicity at 10 µM: -5.7%

CCc1nc(C)c([C@H]2CN(C)C[C@@H]2C(=O)NCc2ccccn2)[nH]1
cytotoxicity at 10 µM: 2.77%

CC(=O)NCCCSC1CCN(c2ccccc2Cl)C1=O (stereo not given)
cytotoxicity at 10 µM: -9.04%

Cc1cc(C(=O)N(C)C2CCN(C)C2)c2ccc(F)cc2n1 (stereo not given)
cytotoxicity at 10 µM: -2.55%

CN1CC(c2ccccc2)C2(CCN(C(=O)c3ccc[nH]3)CC2)C1=O (stereo not given)
cytotoxicity at 10 µM: 9.25%

CCOc1ccc(C#N)cc1NCC(=O)OC
cytotoxicity at 10 µM: -19.2%

NC(=O)N1CCCC1COC(=O)c1cc(F)ccc1F (stereo not given)
cytotoxicity at 10 µM: -0.743%

O=C(c1ccccn1)N1CCc2c(nc(-c3ccncc3)[nH]c2=O)C1
cytotoxicity at 10 µM: 2.99%

O=C(c1c[nH]c2ncccc12)N1CCC(COc2ccccc2)CC1
cytotoxicity at 10 µM: 14.4%

CCc1nnc(N2CCN(CCc3ccccc3)C(=O)C2)o1
cytotoxicity at 10 µM: -1.01%

CCc1ncc(CNCc2cccnc2N(C)C)cn1
cytotoxicity at 10 µM: -2.62%

O=C(C1CCCN(C2CCOCC2)C1)N1Cc2ccccc2C1 (stereo not given)
cytotoxicity at 10 µM: 2.49%

O=C1NCCN1C1CCCN(Cc2coc(-c3cccs3)n2)C1 (stereo not given)
cytotoxicity at 10 µM: -4.39%

CC(=O)N1CCCC(c2ncncc2-c2ccncc2)C1 (stereo not given)
cytotoxicity at 10 µM: -15.3%

Cc1[nH]c2ccccc2c1-c1ccnc(NC[C@H](O)CO)n1
cytotoxicity at 10 µM: 8.9%

O=C(c1cnc(O)cn1)N1CCC(CN2CCOCC2)CC1
cytotoxicity at 10 µM: 9.49%

CCc1nnc(Nc2cccc(C3CCN(C(=O)CNC)CC3)n2)s1
cytotoxicity at 10 µM: -31.2%

Cc1nn(C)c2nc(N3CCC(C(O)c4ccccn4)CC3)sc12 (stereo not given)
cytotoxicity at 10 µM: 22.2%

COc1cccc(-c2cc(NCc3nc(C)cs3)n(C)n2)c1
cytotoxicity at 10 µM: -0.717%

COc1ccc(OC)c(CN(C)c2nc3c(cnn3C)c(=O)[nH]2)c1
cytotoxicity at 10 µM: 59.5%

O=C1CCC(=O)N1CCOc1nc(-c2ccccc2Cl)no1
cytotoxicity at 10 µM: 6.97%

COc1ccnc(CN(C)C(=O)CSc2nnc(N)s2)c1
cytotoxicity at 10 µM: 3.94%

CC(C)(C)c1nnc(CN2CCCC2Cn2cncn2)o1 (stereo not given)
cytotoxicity at 10 µM: -4.04%

Cc1cc(C)n(C2CCN(c3ncnc4c3CCNCC4)C2)n1 (stereo not given)
cytotoxicity at 10 µM: 7.82%

O=C(c1ccco1)N1CCC2(CCCN(c3ncc(F)cn3)C2)C1 (stereo not given)
cytotoxicity at 10 µM: -88.4%

O=C(Nc1ccccc1F)C1=NOC2(CCNCC2)C1
cytotoxicity at 10 µM: 2.93%

COc1ccc(CC(=O)N2CCC3(CC2)CCN(CC(C)C)C3=O)cc1
cytotoxicity at 10 µM: 1.11%

CCOc1c(F)cccc1C(=O)N(C)CCc1ccccn1
cytotoxicity at 10 µM: 18.6%

Cc1cc(CN2CCCC2c2c(C)nn(C)c2Cl)no1 (stereo not given)
cytotoxicity at 10 µM: -6.98%

COc1cc2c(cc1CNCc1cccnc1OC)OC(C)C2 (stereo not given)
cytotoxicity at 10 µM: 3.67%

CC(C)CCC(=O)NC(C)c1nnc2n1CCCCC2 (stereo not given)
cytotoxicity at 10 µM: -7.76%
